The source made the active and inactive calls. The calls are words filed in the database; no cut-off is given here.
Key:
[1] = target: Histamine H2 receptor (Cavia porcellus) (UniProt P47747); assay: Intrinsic activity (as a measure of agonism) on electrically stimulated papillary muscle of guinea pig; type: functional, tissue-based; conditions: Muscle tissue
Summary of the method: (§1)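 Isolated right-ventricular papillary muscle from guinea pig, electrically paced at 1 Hz with 1 ms pulses, in Krebs-Henseleit solution gassed with O2/CO2 95:5 at 32.5 °C. Compounds were tested as hydrohalide salts. Cumulative concentration-response curves of contractile force were run against histamine as the standard agonist. […] relative potency were taken from pD2, with histamine maximum = 1.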

[2] = target: Histamine H2 receptor (Cavia porcellus) (UniProt P47747); assay: Potency relative to histamine calculated from mean pD2 value in guinea pig right atrium.; type: functional, tissue-based; conditions: Cardiac atrium
Summary of the method: (§2)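 Spontaneously beating isolated guinea pig right atrium with a positive chronotropic read-out. Cumulative concentration-response curves were run against histamine dihydrochloride as the standard. Incubation after each concentration was usually 25 min, adjusted until equilibrium. H2 selectivity was checked with cimetidine (10 µM and 1 µM) and metoprolol (1 µM). Potency relative to histamine = 1 was calculated from mean pD2 values.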

[3] = target: Histamine H2 receptor (Cavia porcellus) (UniProt P47747); assay: Histamine H2 receptor agonistic activity (as a measure of agonism) at the isolated right atrium of guinea pig, activity relative to histamine.; type: functional, tissue-based; conditions: Cardiac atrium; summary of the method: as §2
Histamine H1 receptor [4] = target: T1, Histamine H1 receptor (Cavia porcellus, UniProt P31389); assay: Antagonist activity at histamine H1 receptor against histamine in isolated ileum of guinea pig.; type: functional, tissue-based; conditions: read-out: pA2 (converted)
T1 sequence (P31389 whole entry): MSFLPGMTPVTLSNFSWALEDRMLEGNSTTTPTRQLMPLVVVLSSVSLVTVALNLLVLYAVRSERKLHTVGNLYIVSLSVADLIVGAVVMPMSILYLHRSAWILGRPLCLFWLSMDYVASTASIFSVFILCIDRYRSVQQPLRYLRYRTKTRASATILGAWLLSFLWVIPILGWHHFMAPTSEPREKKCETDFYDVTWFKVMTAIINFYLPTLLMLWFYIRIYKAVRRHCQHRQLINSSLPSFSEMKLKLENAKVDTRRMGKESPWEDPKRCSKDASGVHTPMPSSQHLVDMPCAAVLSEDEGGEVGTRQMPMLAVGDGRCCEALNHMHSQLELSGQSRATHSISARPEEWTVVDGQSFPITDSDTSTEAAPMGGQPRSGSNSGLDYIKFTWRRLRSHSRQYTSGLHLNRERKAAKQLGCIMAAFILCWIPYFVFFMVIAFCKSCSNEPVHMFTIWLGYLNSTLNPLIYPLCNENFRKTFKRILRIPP
Summary of the method: (§3)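 Isolated guinea pig ileum contracted by histamine, with histamine dihydrochloride as the standard agonist in cumulative dose-response curves. pA2 was derived. For compounds that depressed the histamine maximum at 10 µM, -log KB was taken at 3 µM antagonist from log(DR-1) = log[ant.] - log KB.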

[5] = target: Histamine H2 receptor (Cavia porcellus) (UniProt P47747); assay: Histamine H2 receptor agonism relative to histamine on isolated guinea pig right atrium; type: functional, tissue-based; conditions: Cardiac atrium; summary of the method: as §2
[6] = target: Histamine H2 receptor (Cavia porcellus) (UniProt P47747); assay: Agonistic activity relative to histamine on electrically stimulated papillary muscle of guinea pig; type: functional, tissue-based; conditions: Muscle tissue; summary of the method: as §1
[7] = target: Histamine H2 receptor (Cavia porcellus) (UniProt P47747); assay: Intrinsic activity at H2 receptor in electrically stimulated guinea pig papillary muscle; type: functional, tissue-based; summary of the method: as §1
[8] = target: Histamine H2 receptor (Cavia porcellus) (UniProt P47747); assay: Agonist activity at H2 receptor relative to histamine on electrically stimulated papillary muscle of guinea pig; type: functional, tissue-based; summary of the method: as §1
[9] = target: Histamine H2 receptor (Cavia porcellus) (UniProt P47747); assay: Potency at H2 receptor compared to histamine from mean pD2 value in right atrium of guinea pig; type: functional, tissue-based; conditions: Cardiac atrium; summary of the method: as §2
[10] = target: Histamine H2 receptor (Cavia porcellus) (UniProt P47747); assay: H2 receptor agonist activity relative to histamine on isolated right atrium of guinea pig; type: functional, tissue-based; conditions: Cardiac atrium; summary of the method: as §2
[11] = target: Histamine H2 receptor (Cavia porcellus) (UniProt P47747); assay: H2 receptor agonistic activity in isolated right atrium of guinea pig compared to histamine; type: functional, tissue-based; conditions: Cardiac atrium; summary of the method: as §2
Cavia porcellus [12] = organism: Cavia porcellus; assay: Chronotropic effect assessed from maximal increase in delta LV (dp/dtmax) in isolated perfused guinea pig heart; type: functional; conditions: in the assay text read “Inotropic effect” for “Chronotropic effect”
Summary of the method: (§4)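 Langendorff-perfused isolated guinea pig heart. Compounds were given as a bolus injected into the perfusion stream, with impromidine as reference. Net increases in LV dp/dtmax, heart rate and coronary flow were expressed against impromidine = 100% in a control group (n = 6 each). Relative potency was taken from molar ED50 ratios versus impromidine = 100%.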

Cavia porcellus [13] = organism: Cavia porcellus; assay: Increase in heart rate with maximal inotropic response in isolated perfused guinea pig heart; type: functional; design: unit not given beside the values; summary of the method: as §4
Cavia porcellus [14] = organism: Cavia porcellus; assay: Relative potency with impromidine (100%) in isolated perfused guinea pig heart; type: functional; summary of the method: as §4
Cavia porcellus [15] = organism: Cavia porcellus; assay: Increase in coronary flow with maximal inotropic response in isolated perfused guinea pig heart; type: functional; design: unit not given beside the values; summary of the method: as §4
Histamine H1 receptor [16] = target: T1, Histamine H1 receptor; assay: Antagonist activity at histamine H1 receptor against histamine in isolated ileum of guinea pig; type: functional, tissue-based; conditions: read-out: pA2 (converted); summary of the method: as §3
[17] = target: Histamine H2 receptor (Cavia porcellus) (UniProt P47747); assay: Compound was tested for histamine H2 receptor agonistic activity of compound relative to histamine on isolated right atrium of guinea pig;NA means inactive as agonist at </=10 uM.; type: functional, tissue-based; conditions: Cardiac atrium; summary of the method: as §2

Chain of Histamine H2 receptor (Cavia porcellus) (P47747 whole entry): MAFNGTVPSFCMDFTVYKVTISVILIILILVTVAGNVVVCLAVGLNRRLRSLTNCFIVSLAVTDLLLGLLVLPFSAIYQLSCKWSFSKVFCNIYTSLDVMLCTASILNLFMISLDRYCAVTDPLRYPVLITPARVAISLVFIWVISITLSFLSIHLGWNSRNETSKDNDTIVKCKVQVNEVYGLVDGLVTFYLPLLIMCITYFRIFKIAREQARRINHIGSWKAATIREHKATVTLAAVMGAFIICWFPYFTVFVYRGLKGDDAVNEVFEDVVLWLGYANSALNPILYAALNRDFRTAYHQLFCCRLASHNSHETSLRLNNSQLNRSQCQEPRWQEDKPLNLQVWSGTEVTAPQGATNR

Compound	Intrinsic activity [1]	Relative potency [2]	Intrinsic activity [3]	Kb (Histamine H1 receptor [4]) [nM]	pD2 [5]	pD2 [6]	other results
N=C(NCCCc1c[nH]cn1)NCC(c1ccccc1)c1ccccn1 (stereo not drawn)	–	2.2	1	3310	6.35	–	–
N=C(NCCCc1c[nH]cn1)NCCC(c1ccncc1)c1ccc(F)cc1 (stereo not drawn)	–	–	–	37.2	–	–	Intrinsic activity [7]: 0.9; pD2 [8]: 7.28; Relative potency [9]: 42.7; pD2 [10]: 7.63; Intrinsic activity [11]: 1
N=C(NCCCc1c[nH]cn1)NCCC(c1cc(F)cc(F)c1)c1ccccn1 (stereo not drawn)	0.8	112	1	275	8.05	7.91	Delta LV (Cavia porcellus [12]): 129; Delta heart rate (Cavia porcellus [13]): 79; Relative potency (Cavia porcellus [14]): 244; Delta coronary flow (Cavia porcellus [15]): 182
N=C(NCCCc1c[nH]cn1)NCCCC(c1ccccc1)c1ccccn1 (stereo not drawn)	–	4.1	1	–	6.61	–	–
N=C(NC/C=C(\c1ccc(F)cc1)c1ccccn1)NCCCc1c[nH]cn1	–	29.5	1	347	7.47	–	–
COc1ccc(C(CC/N=C(\N)NCCCc2c[nH]cn2)c2ccccn2)cc1 (stereo not drawn)	0.5	27.5	1	269	7.44	7	–
Cc1[nH]cnc1CSCCNC(=N)NCCCc1c[nH]cn1 [IMPROMIDINE]	–	–	–	–	–	–	Delta LV (Cavia porcellus [12]): 100; Delta heart rate (Cavia porcellus [13]): 100; Relative potency (Cavia porcellus [14]): 100; Delta coronary flow (Cavia porcellus [15]): 100
N/C(=N\CCC(c1ccc(O)cc1)c1ccccn1)NCCCc1c[nH]cn1 (stereo not drawn)	–	4.3	1	–	6.63	–	Kb (Histamine H1 receptor [16]): 661 nM
N=C(NCCCc1c[nH]cn1)NCCC(c1ccc(F)c(F)c1)c1ccccn1 (stereo not drawn)	–	–	–	–	–	–	Delta LV (Cavia porcellus [12]): 123; Delta heart rate (Cavia porcellus [13]): 85; Intrinsic activity [7]: 0.8; Relative potency (Cavia porcellus [14]): 240; Delta coronary flow (Cavia porcellus [15]): 108; pD2 [8]: 7.9; Relative potency [9]: 132; pD2 [10]: 8.12; Intrinsic activity [11]: 1
N=C(NCCCc1c[nH]cn1)NCCC(c1ccc(Cl)c(Cl)c1)c1ccccn1 (stereo not drawn)	0.8	155	1	79.4	8.19	7.54	Delta LV (Cavia porcellus [12]): 121; Delta heart rate (Cavia porcellus [13]): 62; Relative potency (Cavia porcellus [14]): 221; Delta coronary flow (Cavia porcellus [15]): 128
N=C(N)NCCC(c1ccc(F)cc1)c1ccccn1 (stereo not drawn)	–	–	–	229	–	–	Intrinsic activity [17]: inactive
N=C(NCCCc1c[nH]cn1)NCCC(c1ccccc1)c1ccc(Cl)c(Cl)c1 (stereo not drawn)	0.6	28.8	1	195	7.46	6.03	–
N=C(NCCCc1c[nH]cn1)NCCC(c1ccc(Cl)cc1)c1ccccn1 (stereo not drawn)	0.8	69.2	1	77.6	7.84	7.39	Delta LV (Cavia porcellus [12]): 91; Delta heart rate (Cavia porcellus [13]): 62; Relative potency (Cavia porcellus [14]): 90; Delta coronary flow (Cavia porcellus [15]): 103
NC(=NCCC(c1ccc(F)cc1)c1ccccn1)NCCCc1cnc[nH]1 (stereo not drawn) [ARPROMIDINE]	–	–	–	22.4	–	–	–
N=C(NCCCc1c[nH]cn1)NCCC(c1ccccn1)c1cccs1 (stereo not drawn)	–	14.5	1	45.7	7.16	–	–
N=C(NCCCc1c[nH]cn1)NCCSC(c1ccccc1)c1ccccn1 (stereo not drawn)	–	4	1	–	6.6	–	–
Cc1ccc(C(CC/N=C(\N)NCCCc2c[nH]cn2)c2ccccn2)cc1 (stereo not drawn)	1	51.3	1	148	7.71	7.15	Delta LV (Cavia porcellus [12]): 96; Delta heart rate (Cavia porcellus [13]): 77; Relative potency (Cavia porcellus [14]): 138; Delta coronary flow (Cavia porcellus [15]): 59
N=C(NCCCc1c[nH]cn1)NCCC(c1ccccc1)c1ccc(F)cc1 (stereo not drawn)	0.7	53.7	1	34.7	7.73	7.45	–
N=C(NCCCc1c[nH]cn1)NCCC(c1cccc(Cl)c1)c1ccccn1 (stereo not drawn)	0.6	87.1	1	–	7.94	7.71	Delta LV (Cavia porcellus [12]): 103; Delta heart rate (Cavia porcellus [13]): 96; Relative potency (Cavia porcellus [14]): 199; Delta coronary flow (Cavia porcellus [15]): 79
N=C(NCCCc1c[nH]cn1)NCCC(c1ccc(F)cc1)c1ccccn1 (stereo not drawn) [ARPROMIDINE]	0.8	102	1	–	8.01	7.94	Delta LV (Cavia porcellus [12]): 97; Delta heart rate (Cavia porcellus [13]): 57; Relative potency (Cavia porcellus [14]): 146; Delta coronary flow (Cavia porcellus [15]): 143

More lines, main results first:

Intrinsic activity [1]	Relative potency [2]	Intrinsic activity [3]	Kb (Histamine H1 receptor [4]) [nM]	pD2 [5]	pD2 [6]	Compound	other results
0.7	26.9	1	525	7.43	7.44	N=C(NCCCc1c[nH]cn1)NCCC(c1cccc(C(F)(F)F)c1)c1ccccn1 (stereo not drawn)	–
–	28.8	1	437	7.46	–	N=C(NCCCc1c[nH]cn1)NCCC(c1ccccn1)c1ccccc1F (stereo not drawn)	–
–	1.5	0.8	141	6.17	–	N=C(NCCCc1c[nH]cn1)NCCC(Cc1ccccc1)c1ccc(F)cc1 (stereo not drawn)	–
–	0.25	0.8	1100	5.4	–	CN(CCC(c1ccc(F)cc1)c1ccccn1)C(=N)NCCCc1c[nH]cn1 (stereo not drawn)	–
–	52.5	0.9	288	7.72	–	N=C(NCCCc1c[nH]cn1)NCCC(c1ccccn1)c1ccc(Cl)cc1Cl (stereo not drawn)	–
–	24	0.9	851	7.38	–	N/C(=N\CCC(c1cccc(N)c1)c1ccccn1)NCCCc1c[nH]cn1 (stereo not drawn)	–
–	26.3	0.9	115	7.42	–	N/C(=N\CCC(O)(c1ccc(F)cc1)c1ccccn1)NCCCc1c[nH]cn1 (stereo not drawn)	–
0.5	75.9	1	158	7.88	7.79	N=C(NCCCc1c[nH]cn1)NCCC(c1cccc(F)c1)c1ccccn1 (stereo not drawn)	–
–	7.4	0.9	46.8	6.87	–	N=C(NCCCc1c[nH]cn1)NCCCC(c1ccc(F)cc1)c1ccccn1 (stereo not drawn)	–
0.9	57.5	0.9	282	7.76	7.23	N=C(NCCCc1c[nH]cn1)NCCC(c1ccc(C(F)(F)F)cc1)c1ccccn1 (stereo not drawn)	–
0.4	30.2	1	120	7.48	6.97	N=C(NCCCc1c[nH]cn1)NCCC(c1ccc(Br)cc1)c1ccccn1 (stereo not drawn)	Delta LV (Cavia porcellus [12]): 93; Delta heart rate (Cavia porcellus [13]): 101; Relative potency (Cavia porcellus [14]): 61; Delta coronary flow (Cavia porcellus [15]): 155
–	7.9	1	389	6.9	–	N=C(NCCCc1c[nH]cn1)NCCC(c1ccccn1)c1ccccn1	–
–	23.4	1	43.7	7.37	–	N=C(NCCCc1c[nH]cn1)NCCC(c1cc(Cl)cc(Cl)c1)c1ccccn1 (stereo not drawn)	–
–	8.1	0.9	1700	6.91	–	N/C(=N\CCC(c1cccc([N+](=O)[O-])c1)c1ccccn1)NCCCc1c[nH]cn1 (stereo not drawn)	–
–	–	–	513	–	–	N=C(NCCCc1c[nH]cn1)NCCC(c1ccccn1)c1ccccc1Cl (stereo not drawn)	Relative potency [9]: 22.4; pD2 [10]: 7.35; Intrinsic activity [11]: 0.9
0.8	123	1	–	8.09	7.91	N=C(NCCCc1c[nH]cn1)NCCC(c1ccc(F)cc1)c1cccnc1 (stereo not drawn)	–
–	–	–	97.7	–	–	N=C(NCCCc1c[nH]cn1)NCCC(c1ccccc1)c1ccc(Cl)cc1 (stereo not drawn)	Intrinsic activity [7]: 0.8; pD2 [8]: 5.83; Relative potency [9]: 13.2; pD2 [10]: 7.12; Intrinsic activity [11]: 1
